For 26 compounds, IC50 and EC50 results are on record in ChEMBL document CHEMBL1148568, “Synthesis and biological evaluation of 3-ethylidene-1,3-dihydro-indol-2-ones as novel checkpoint 1 inhibitors” (Bioorg Med Chem Lett, 2006).

The target in assay [1] is T1, Serine/threonine-protein kinase Chk1 (Homo sapiens, UniProt O14757).
T1 sequence (O14757 whole entry): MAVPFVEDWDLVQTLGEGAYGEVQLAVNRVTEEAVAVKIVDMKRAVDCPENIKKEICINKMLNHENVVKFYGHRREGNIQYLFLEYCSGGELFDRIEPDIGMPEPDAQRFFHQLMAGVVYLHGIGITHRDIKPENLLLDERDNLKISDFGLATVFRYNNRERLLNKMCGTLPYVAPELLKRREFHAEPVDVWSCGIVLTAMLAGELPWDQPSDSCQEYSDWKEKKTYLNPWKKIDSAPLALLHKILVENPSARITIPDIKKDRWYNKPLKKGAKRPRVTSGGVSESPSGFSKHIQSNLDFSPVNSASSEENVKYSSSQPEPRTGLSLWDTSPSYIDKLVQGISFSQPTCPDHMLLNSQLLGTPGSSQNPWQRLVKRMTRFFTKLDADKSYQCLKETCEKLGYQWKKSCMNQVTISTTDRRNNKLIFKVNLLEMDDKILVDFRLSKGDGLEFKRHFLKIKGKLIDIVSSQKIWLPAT
The assay can be described thus: Inhibitory activity against Chk1.

Assay [2] addresses Serine/threonine-protein kinase Chk2 (Homo sapiens, UniProt O96017). Put plainly: Inhibitory activity against Chk2.
The subject of assay [3] is HeLa. Put plainly: Antiproliferative activity against human HeLa cells by MTS assay. Format: functional, cell-based. A digest of the protocol: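 p53-deficient human cervical cancer HeLa cells were treated with the test compound alone over varying concentrations. Proliferation was read out by MTS, and the antiproliferative EC50 was determined.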
On the technique in general: Formazan colour is commonly taken as a measure of viable cells.

The subject of assay [4] is HeLa. The assay can be described thus: Antiproliferative activity against human HeLa cells by MTS assay in the presence of doxorubicin. Format: functional, cell-based.
In assay [5] the target is Proto-oncogene tyrosine-protein kinase Src (Homo sapiens, UniProt P12931). Put plainly: Inhibitory activity against SRC.
Proto-oncogene tyrosine-protein kinase Src, sequence (P12931 2-536 limits assumed): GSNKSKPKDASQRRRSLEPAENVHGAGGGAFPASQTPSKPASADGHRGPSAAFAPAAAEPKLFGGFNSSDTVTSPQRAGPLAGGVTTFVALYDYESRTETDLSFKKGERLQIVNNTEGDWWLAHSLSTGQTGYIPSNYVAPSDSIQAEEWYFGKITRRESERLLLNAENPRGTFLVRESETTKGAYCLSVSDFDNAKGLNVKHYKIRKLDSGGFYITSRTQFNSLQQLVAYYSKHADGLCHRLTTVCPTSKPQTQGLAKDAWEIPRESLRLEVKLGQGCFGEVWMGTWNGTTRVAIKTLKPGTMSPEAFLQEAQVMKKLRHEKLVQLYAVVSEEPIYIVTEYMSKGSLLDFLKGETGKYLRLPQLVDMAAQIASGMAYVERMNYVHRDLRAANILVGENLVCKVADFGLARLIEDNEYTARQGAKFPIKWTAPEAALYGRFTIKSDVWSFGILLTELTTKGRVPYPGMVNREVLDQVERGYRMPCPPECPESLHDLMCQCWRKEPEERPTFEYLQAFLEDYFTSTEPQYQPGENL
The target in assay [6] is T2, Serine/threonine-protein kinase Sgk1 (Homo sapiens, UniProt O00141).
T2 sequence (O00141 whole entry): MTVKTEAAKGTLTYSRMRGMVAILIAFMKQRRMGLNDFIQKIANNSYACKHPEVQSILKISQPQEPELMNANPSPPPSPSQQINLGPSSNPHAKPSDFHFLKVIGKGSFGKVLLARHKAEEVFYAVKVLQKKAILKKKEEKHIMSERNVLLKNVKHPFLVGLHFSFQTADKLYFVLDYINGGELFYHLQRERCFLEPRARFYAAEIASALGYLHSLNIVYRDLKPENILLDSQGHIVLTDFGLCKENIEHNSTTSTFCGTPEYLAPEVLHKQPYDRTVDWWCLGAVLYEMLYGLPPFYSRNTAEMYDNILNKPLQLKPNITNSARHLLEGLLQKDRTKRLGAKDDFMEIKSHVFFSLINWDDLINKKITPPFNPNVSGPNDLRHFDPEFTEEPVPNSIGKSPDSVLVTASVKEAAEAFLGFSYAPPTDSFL
Put plainly: Inhibitory activity against SGK.

In another assay the target is Casein kinase II (Homo sapiens, UniProt P19784+P67870+P68400). The assay can be described thus: Inhibitory activity against CK2. Format: protein-complex assay.
Casein kinase II, sequence (P67870 whole entry): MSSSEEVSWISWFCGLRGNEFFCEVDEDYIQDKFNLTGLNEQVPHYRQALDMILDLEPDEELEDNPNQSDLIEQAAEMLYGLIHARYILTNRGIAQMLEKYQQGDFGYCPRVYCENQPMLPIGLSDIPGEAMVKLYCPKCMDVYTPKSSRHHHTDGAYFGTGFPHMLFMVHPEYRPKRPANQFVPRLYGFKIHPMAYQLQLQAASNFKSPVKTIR
Casein kinase II, sequence (P68400 whole entry): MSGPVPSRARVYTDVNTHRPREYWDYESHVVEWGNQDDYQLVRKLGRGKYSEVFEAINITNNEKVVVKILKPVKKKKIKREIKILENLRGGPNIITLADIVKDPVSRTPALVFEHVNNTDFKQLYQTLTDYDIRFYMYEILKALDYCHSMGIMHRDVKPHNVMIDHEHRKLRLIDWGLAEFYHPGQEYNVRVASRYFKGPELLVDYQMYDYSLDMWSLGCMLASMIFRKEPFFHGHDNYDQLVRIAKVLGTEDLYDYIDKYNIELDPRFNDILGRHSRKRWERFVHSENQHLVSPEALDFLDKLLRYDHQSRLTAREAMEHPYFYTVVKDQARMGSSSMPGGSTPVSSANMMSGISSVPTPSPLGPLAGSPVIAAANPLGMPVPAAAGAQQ
Casein kinase II, sequence (P19784 whole entry): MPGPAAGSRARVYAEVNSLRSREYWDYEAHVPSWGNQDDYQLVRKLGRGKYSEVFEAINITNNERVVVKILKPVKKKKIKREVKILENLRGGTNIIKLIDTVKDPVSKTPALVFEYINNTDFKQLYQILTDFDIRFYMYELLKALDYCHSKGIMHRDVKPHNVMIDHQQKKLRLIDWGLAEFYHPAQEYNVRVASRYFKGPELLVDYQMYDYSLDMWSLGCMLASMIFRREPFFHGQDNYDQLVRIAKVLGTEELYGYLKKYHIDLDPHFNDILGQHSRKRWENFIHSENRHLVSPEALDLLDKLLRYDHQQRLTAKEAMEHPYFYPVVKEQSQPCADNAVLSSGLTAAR
For assay [7], the target named is Cyclin-dependent kinase 1 (Homo sapiens, UniProt P06493). Put plainly: Inhibitory activity against CDC2.
Cyclin-dependent kinase 1, sequence (P06493 whole entry): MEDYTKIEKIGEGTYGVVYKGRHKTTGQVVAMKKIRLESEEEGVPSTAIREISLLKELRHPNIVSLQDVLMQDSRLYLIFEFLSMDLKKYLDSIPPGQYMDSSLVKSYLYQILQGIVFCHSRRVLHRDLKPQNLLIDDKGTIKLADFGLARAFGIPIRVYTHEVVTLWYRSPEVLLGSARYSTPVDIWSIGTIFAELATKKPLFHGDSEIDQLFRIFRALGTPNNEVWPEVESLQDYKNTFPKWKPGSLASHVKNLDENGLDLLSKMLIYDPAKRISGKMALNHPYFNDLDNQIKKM
The target in assay [8] is MAP kinase-activated protein kinase 2 (Homo sapiens, UniProt P49137). The assay can be described thus: Inhibitory activity against MAPKAP2.
MAP kinase-activated protein kinase 2, sequence (P49137 whole entry): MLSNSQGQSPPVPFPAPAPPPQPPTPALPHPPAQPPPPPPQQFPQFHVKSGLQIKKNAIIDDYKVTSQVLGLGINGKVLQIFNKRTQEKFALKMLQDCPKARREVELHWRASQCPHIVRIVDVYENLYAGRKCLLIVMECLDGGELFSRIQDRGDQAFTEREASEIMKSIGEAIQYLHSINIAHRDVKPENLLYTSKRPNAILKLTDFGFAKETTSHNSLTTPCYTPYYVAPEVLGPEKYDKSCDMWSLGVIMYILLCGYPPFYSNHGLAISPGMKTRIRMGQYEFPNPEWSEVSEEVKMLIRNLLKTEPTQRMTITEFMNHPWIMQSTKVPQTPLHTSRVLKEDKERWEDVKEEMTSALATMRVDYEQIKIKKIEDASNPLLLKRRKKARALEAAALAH
The target in another assay is Angiopoietin-1 receptor (Homo sapiens, UniProt Q02763). Put plainly: Inhibitory activity against Tie2.
Angiopoietin-1 receptor, sequence (Q02763 whole entry): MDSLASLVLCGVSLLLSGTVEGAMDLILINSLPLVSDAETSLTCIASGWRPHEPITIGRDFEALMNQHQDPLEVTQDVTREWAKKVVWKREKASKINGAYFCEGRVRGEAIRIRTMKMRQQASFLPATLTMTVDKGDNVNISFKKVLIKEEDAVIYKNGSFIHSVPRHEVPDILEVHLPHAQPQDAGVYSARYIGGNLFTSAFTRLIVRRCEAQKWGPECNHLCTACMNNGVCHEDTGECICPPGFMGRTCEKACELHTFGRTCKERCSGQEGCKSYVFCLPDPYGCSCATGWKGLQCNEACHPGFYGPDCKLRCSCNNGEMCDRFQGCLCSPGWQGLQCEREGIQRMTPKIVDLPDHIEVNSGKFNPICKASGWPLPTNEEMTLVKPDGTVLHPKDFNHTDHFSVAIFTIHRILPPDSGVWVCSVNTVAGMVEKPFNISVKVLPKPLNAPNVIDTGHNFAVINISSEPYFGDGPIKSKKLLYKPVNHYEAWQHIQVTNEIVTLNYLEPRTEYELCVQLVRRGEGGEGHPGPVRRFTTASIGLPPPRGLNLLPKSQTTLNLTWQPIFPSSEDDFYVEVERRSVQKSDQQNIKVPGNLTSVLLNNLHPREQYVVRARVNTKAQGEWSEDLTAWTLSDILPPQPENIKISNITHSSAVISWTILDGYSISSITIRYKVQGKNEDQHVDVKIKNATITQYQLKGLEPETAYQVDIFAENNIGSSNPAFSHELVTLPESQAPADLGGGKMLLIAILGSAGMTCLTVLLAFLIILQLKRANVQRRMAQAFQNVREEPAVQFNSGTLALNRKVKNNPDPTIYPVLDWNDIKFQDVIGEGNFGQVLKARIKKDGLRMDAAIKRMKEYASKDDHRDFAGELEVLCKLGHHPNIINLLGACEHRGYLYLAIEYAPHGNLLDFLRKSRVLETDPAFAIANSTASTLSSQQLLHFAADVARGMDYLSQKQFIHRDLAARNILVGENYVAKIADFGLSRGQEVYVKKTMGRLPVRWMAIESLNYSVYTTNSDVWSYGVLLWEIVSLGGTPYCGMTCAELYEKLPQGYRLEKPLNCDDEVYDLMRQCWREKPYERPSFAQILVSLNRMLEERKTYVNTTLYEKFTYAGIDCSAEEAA
The target of assay [9] is Epidermal growth factor receptor (Homo sapiens, UniProt P00533). Put plainly: Inhibitory activity against EGFR.
In assay [10] the target is Protein kinase C gamma type (Homo sapiens, UniProt P05129). The assay can be described thus: Inhibitory activity against PKC gamma.
In assay [11] the target is Protein kinase C delta type (Homo sapiens, UniProt Q05655). Put plainly: Inhibitory activity against PKC delta.
Protein kinase C delta type, sequence (Q05655 whole entry): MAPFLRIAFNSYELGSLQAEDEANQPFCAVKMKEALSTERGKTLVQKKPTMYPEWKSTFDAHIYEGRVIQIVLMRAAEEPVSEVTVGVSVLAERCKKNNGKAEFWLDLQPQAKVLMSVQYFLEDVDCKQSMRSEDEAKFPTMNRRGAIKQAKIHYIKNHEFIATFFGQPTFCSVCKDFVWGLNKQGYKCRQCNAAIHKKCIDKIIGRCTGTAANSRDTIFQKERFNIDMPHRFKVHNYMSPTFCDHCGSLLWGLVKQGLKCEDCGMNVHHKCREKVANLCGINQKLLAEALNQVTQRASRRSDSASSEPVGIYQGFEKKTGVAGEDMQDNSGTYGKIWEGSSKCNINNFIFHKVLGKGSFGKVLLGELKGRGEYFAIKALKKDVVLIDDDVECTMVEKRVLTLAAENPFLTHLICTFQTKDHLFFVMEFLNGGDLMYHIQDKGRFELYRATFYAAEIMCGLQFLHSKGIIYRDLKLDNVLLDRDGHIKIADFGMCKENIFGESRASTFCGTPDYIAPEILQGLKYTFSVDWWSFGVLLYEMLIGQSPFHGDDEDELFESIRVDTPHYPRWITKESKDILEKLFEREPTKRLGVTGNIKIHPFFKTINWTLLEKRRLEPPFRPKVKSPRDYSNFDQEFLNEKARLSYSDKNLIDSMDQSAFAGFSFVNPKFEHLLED

Serine/threonine-protein kinase Chk2, sequence (O96017 whole entry): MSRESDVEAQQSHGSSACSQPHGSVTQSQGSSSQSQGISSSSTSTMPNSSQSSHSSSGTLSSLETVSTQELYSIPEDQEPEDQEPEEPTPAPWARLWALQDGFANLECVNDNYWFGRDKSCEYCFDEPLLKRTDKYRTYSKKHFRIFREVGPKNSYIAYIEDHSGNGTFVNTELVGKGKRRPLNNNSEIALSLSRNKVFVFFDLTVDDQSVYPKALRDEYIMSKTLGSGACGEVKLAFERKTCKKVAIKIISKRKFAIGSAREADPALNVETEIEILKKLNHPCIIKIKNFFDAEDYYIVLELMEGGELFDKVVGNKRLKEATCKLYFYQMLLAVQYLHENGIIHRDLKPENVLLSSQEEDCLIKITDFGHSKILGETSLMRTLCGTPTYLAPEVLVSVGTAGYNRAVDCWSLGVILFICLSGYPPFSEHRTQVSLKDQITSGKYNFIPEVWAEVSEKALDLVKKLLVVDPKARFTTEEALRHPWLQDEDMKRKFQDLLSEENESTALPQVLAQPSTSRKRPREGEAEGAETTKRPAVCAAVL

Broadly, the IC50 is the point on the concentration scale where inhibition reaches its midpoint. The low end stands for greater potency, the high end for weaker potency. In turn, `COc1cc(-c2ccc3c(c2)NC(=O)/C3=C\c2cc[nH]c2)cc(OC)c1OC` yielded an IC50 in assay [1] of over 10 µM.
With `COc1cc(-c2ccc3c(c2)NC(=O)/C3=C\c2[nH]c(C)c(CCO)c2C)ccc1O`, the half-inhibitory concentration (IC50) in assay [1] is 0.047 µM.
Take `COc1cc(-c2ccc3c(c2)NC(=O)/C3=C\c2[nH]c(C)cc2-c2ccccc2)ccc1O`: the half-inhibitory concentration (IC50) in [1] was over 10 µM.
`O=C1Nc2cc(-c3ccc(OC(F)(F)F)cc3)ccc2/C1=C/c1cc[nH]c1` showed a half-inhibitory concentration (IC50) in assay [1] of over 10 µM.
As to `COc1cc(-c2ccc3c(c2)NC(=O)/C3=C\c2c[nH]c3ccccc23)ccc1O`, half-maximal inhibition in assay [1] (IC50) required 0.092 µM.
In the case of `COc1cc(-c2ccc3c(c2)NC(=O)/C3=C\c2c[nH]c3nc(C#N)ccc23)ccc1O`, half-maximal inhibition in [1] (IC50) required 0.445 µM.
Still for that read-out and setting: for `O=C1Nc2cc(-c3ccc(F)c(F)c3)ccc2/C1=C/c1cc[nH]c1` the value was over 10 µM; for `COc1cc(-c2ccc3c(c2)NC(=O)/C3=C\c2cc[nH]c2)ccc1O`, 0.025 µM.
For `COc1cc(-c2ccc3c(c2)NC(=O)/C3=C\c2[nH]c(C)cc2C(C)C)ccc1O`, half-maximal inhibition in assay [1] (IC50) was put at 3.46 µM.
Take `COc1cc(-c2ccc3c(c2)/C(=C/c2c[nH]c4ccccc24)C(=O)N3)ccc1O`: the concentration for half-maximal inhibition (IC50) in assay [1] is over 50 µM.
Consider `COc1cc(-c2ccc3c(c2)NC(=O)/C3=C\c2cccc(OC)c2OC)ccc1O`, for which the 50% inhibitory concentration (IC50) in [1] is over 50 µM.
On the same count and under the same terms, for `COc1cc(-c2ccc3c(c2)/C(=C/c2ccc[nH]2)C(=O)N3)ccc1O` the value was 2.84 µM.
The EC50 is the concentration that produces a half-maximal response. On to `COc1cc(-c2ccc3c(c2)NC(=O)/C3=C\c2c[nH]c3ncccc23)ccc1O`, for which the IC50 was 22.7 µM in assay [2]; 2.38 µM in assay [5]; over 50 µM in assay [6]; 41.7 µM at Casein kinase II; 0.454 µM in assay [7]; 0.004 µM in [1]. The compound also yielded an IC50 in assay [8] of over 50 µM. Also, the 50% effective concentration (EC50) in the assay with HeLa [3] worked out at 0.01 µM; with HeLa [4], 0.18 µM.
Consider `COc1cc(-c2ccc3c(c2)NC(=O)/C3=C\c2ccc[nH]2)ccc1O`, for which the IC50 was over 50 µM at Angiopoietin-1 receptor; 21.7 µM in assay [2]; over 50 µM in [9]; over 50 µM in [10]; over 50 µM in assay [5]; over 50 µM in assay [6]. For the same compound, the IC50 (against Casein kinase II; in assay [7]; in assay [11]; in assay [8]) was over 50 µM each time.
In turn, `COc1cc(-c2ccc3c(c2)/C(=C/c2cccc(OC)c2OC)C(=O)N3)ccc1O` displayed a half-inhibitory concentration (IC50) in assay [1] of over 50 µM.
Consider `COc1cc(-c2ccc3c(c2)/C(=C/c2c[nH]c4c(C)cccc24)C(=O)N3)ccc1O`, for which the IC50 in assay [1] was 3.46 µM.
In the case of `COC(=O)CCc1c(C)[nH]c(/C=C2\C(=O)Nc3cc(-c4ccc(O)c(OC)c4)ccc32)c1C`, in [1], the IC50 was determined as 0.075 µM.
Consider `COc1cc(-c2ccc3c(c2)NC(=O)/C3=C\c2[nH]c(C)c(CN(C)C)c2C(C)C)ccc1O`, for which 1.28 µM corresponded to half-maximal inhibition in assay [1] (IC50).
Still for that read-out and setting: as for `COc1cc(O)ccc1-c1ccc2c(c1)NC(=O)/C2=C\c1cc[nH]c1`, the figure is 0.01 µM; as for `COc1cc(-c2ccc3c(c2)NC(=O)/C3=C\c2[nH]c(C)cc2C)ccc1O`, 0.12 µM; as for `Cc1ccc(-c2ccc3c(c2)NC(=O)/C3=C\c2cc[nH]c2)cc1`, over 10 µM.
`Nc1ccc(-c2ccc3c(c2)NC(=O)/C3=C\c2cc[nH]c2)cc1` showed an IC50 in assay [1] of 1.03 µM.
Same read-out and setting: for `COc1cc(-c2ccc3c(c2)NC(=O)/C3=C\C2CCCN2)ccc1O` (stereo unspecified) the value was 3.97 µM; for `O=C1Nc2cc(-c3ccc(O)cc3)ccc2/C1=C/c1cc[nH]c1`, 0.029 µM.
Same read-out and setting: for `COc1cc(-c2ccc3c(c2)NC(=O)/C3=C\c2c[nH]c3c(C)cccc23)ccc1O` the value was 1.31 µM.
For the compound `COc1cc(-c2ccc3c(c2)NC(=O)/C3=C\c2ncc[nH]2)ccc1O`, the IC50 against Angiopoietin-1 receptor is 23.3 µM; in assay [2], 14.6 µM; in assay [9], over 50 µM; in assay [10], over 50 µM; in assay [5] it was over 50 µM; in assay [6], 1.5 µM. Moreover, the concentration for half-maximal inhibition (IC50) in assay [7] was 0.251 µM; in assay [1] it was 0.018 µM; in assay [11], over 50 µM.
